# S1P3 agonist: activates the human S1P3 receptor | Q99500 | S1P3 NFAT-BLA reporter cells, agonism, FRET ratio; relative to 1 µM S1P, basal subtracted | activation, % at 4.5 µM | 60,000 compounds, 0.1% hits | AID 373;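 active = activation above the screen-wide mean plus 3 SD, cut at about 4.5% in these data, passing the limit was not always enough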
#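 material = human S1P3 NFAT-BLA reporter CHO cells | schedule = 4 h compound at 37 °C, 2 h substrate at RT | measured by = fluorescent BLA substrate, ex 405 nm, em 460/535 nm ratio | controls = 1 µM S1P reference | replication = primary once, confirmation triplicate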
# M1 antag: M1 muscarinic receptor (rat) antagonism. P08482. CHO-M1 cells, Fluo-4 calcium, ACh EC80 antagonist mode; hits give low values. B-score at 10 µM. 64,000 compounds, 3.4% hits;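 active = calcium fluorescence response, raw or row-and-column corrected B-score, differing from the plate sample mean either way at a set confidence level, mostly lower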
# Target sequence (P08482 whole entry, looked up): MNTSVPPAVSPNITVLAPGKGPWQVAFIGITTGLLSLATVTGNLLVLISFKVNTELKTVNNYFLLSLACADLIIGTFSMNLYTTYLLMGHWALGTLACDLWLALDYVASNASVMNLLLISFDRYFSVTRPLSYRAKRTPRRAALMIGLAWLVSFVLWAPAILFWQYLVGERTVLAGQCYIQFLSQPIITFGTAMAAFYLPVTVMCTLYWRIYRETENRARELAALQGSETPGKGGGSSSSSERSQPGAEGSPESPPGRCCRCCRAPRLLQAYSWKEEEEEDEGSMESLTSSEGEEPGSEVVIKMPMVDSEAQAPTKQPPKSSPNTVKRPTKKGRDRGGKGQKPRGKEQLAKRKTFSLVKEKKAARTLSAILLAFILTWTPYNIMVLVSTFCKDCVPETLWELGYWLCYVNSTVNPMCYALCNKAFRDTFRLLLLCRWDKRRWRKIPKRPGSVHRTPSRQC
# D1 mod: D1 dopamine receptor (human) allosteric modulation | HEK293 D1, CRE-luciferase, dopamine EC30 potentiation; actives deviate in either direction | B-score at 10 µM | 58,000 compounds, 5.9% hits | P21728 | AID 641;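 active = luminescence count or its row- and column-corrected plate score outside the 99.7% band of the plate's sample wells, on either side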
# M1 agonist: agonists of M1 muscarinic receptor | CHO-M1 cells, Fluo-4 calcium fluorescence, agonist mode; hits give high values | B-score at 10 µM | 64,000 compounds, 3% hits;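 active = fluorescence rise, raw or as B-score row- and column-corrected plate score, outside the 99.7% band of its plate's samples, either direction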
# S1P1 ag pot: S1P1 (human) agonism or agonism potentiation; 56,000 compounds, 0.57% hits; P21453; AID 449; S1P1 CRE-bla cells, forskolin, beta-lactamase FRET, potentiator mode; S1P1 agonist co-added at EC20, 2 nM; 100% = saturating reference agonist, 0% = basal; activation, % at 9.5 µM;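 active = activation above a cutoff set at the mean activation of all tested compounds plus 3 SD, cut at about 54% in these data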;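 also: forskolin at 4 µM as EC80 and the EC20 agonist is SEW2871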
# D1 mod confirm: D1 receptor (human) allosteric modulation, confirmed | shares compounds with D1 mod | HEK293 D1 CRE-luciferase, dopamine EC30 potentiation; hits give high values | luminescence at 10 µM | 2,200 compounds, 88% hits | AID 642;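 active = luminescence in either of two replicates above the same-plate mean plus 3 SD of the low-dose dopamine control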
# D1 ag no DA: secondary test of D1 modulators: activity without dopamine | shares compounds with D1 mod | HEK293 D1 CRE-luciferase, luminescence, no dopamine; hits give high values | luminescence at 10 µM | 1,900 compounds, 0.8% hits | AID 646; in the data active = luminescence above about 3900
# Isoprot counter: counter-screen for D1 modulators: isoproterenol response in HEK293 cells; shares compounds with D1 mod; HEK293 D1 CRE-luciferase, isoproterenol EC30 counter-screen; hits give high values; luminescence at 10 µM; 2,200 compounds, 63% hits; AID 647;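 active = luminescence in either replicate above plate mean of wells with a partly effective reference agonist dose plus 3 SD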;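 also: isoproterenol raises cAMP through native beta-adrenoceptor Gs so signal bypasses D1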
# Numbers stand for hits; – = inactive; · = no result shown. Only some compounds are listed: those with a hit (about 11% of all), similar ones and a draw of the others.
SMILES,S1P3 agonist,M1 antag,D1 mod,M1 agonist,S1P1 ag pot,D1 mod confirm,D1 ag no DA,Isoprot counter
O=C1CC(=O)N(Cc2cccs2)C(=O)N1,–,–,–,–,–,·,·,·
CC(C)(C)OC(=O)NC(CCCCNC=O)C(=O)O (centres undefined),–,–,–,–,–,·,·,·
CCN(CC(=O)Nc1c(C(=O)OC)[nH]c2ccccc12)c1ccc2c(c1)OCO2,–,–,8.3,–,–,11912,–,4496
Cc1ccc(-c2nnc3n2N=C(c2ccccc2)CS3)cc1,–,–,8.3,–,–,21908,–,5776
Cc1cc(NC(=O)C2CCC2)n(-c2ccccn2)n1,·,–,7.6,–,·,20484,–,4680
CC12CC(NC(=O)N1c1cccc(C(=O)N3CCN(c4ccccc4F)CC3)c1)c1ccccc1O2 (centres undefined),·,–,3.5,–,·,–,–,–
COc1ccc(C2=Nn3c(nnc3-c3ccccc3OC)SC2)cc1OC,–,–,40.5,–,–,31124,·,43008
COc1ccccc1-c1c(C)nn2c(N3CCN(c4ccccc4OC)CC3)cc(C)nc12,–,–,–,–,–,·,·,·
O=C(Nc1ccccc1C(=O)NCc1cccnc1)c1ccco1,·,–,·,–,·,·,·,·
CC1(C)NC(C)(C)C(O)(C(N)=O)C1=O (centres undefined),–,–,–,–,–,·,·,·
O=C(Nc1ccc(Cl)cc1C(=O)NCc1cccnc1)c1ccco1,–,–,10,–,–,16768,–,2916
CCCC(C(=O)NCc1ccco1)N(C(=O)CNS(=O)(=O)c1ccccc1)c1ccccc1OC (centres undefined),–,–,–,–,–,·,·,·
C=CCOC(=O)C(C#N)c1nc2ccccc2nc1N1CCCC1 (centres undefined),–,–,3.1,–,–,15796,–,3456
COc1cccc(-c2nc(N3CCN(Cc4ccccc4)CC3)c3ccccc3n2)c1O,–,–,·,–,–,·,·,·
CCC(c1nnnn1Cc1ccc(F)cc1)N(CCCO)Cc1cc2cc3c(cc2[nH]c1=O)OCO3 (centres undefined),–,–,5.5,–,–,–,–,–
CCOC(=O)c1cccc(NC(=O)CCc2nc(-c3ccc(C)cc3)no2)c1,–,–,–,–,–,·,·,·
CCCCCCn1c(NCC)nc2c1c(=O)[nH]c(=O)n2C,–,–,5.31,–,–,9696,–,3124
COc1ccc(OCCn2c(NC(=O)c3ccco3)nc3ccccc32)cc1,–,–,–,–,·,·,·,·
O=C(Nc1ccc2nccnc2c1)c1cnccn1,·,–,·,–,·,·,·,·
CC(C)(C)C1=Nn2c(nnc2-c2ccccc2F)SC1,–,–,21.4,–,–,20880,·,3812
CCOc1ccc2nc(N3CCCC(C(=O)N4CCN(CC)CC4)C3)sc2c1 (centres undefined),–,–,–,–,–,·,·,·
Cc1ccccc1OCCN1C(=O)NC2(CCc3ccccc32)C1=O (centres undefined),–,–,–,–,–,·,·,·
COC(=O)COc1nsnc1N1CCOCC1,–,–,2.3,–,–,6088,·,–
COc1cc2c(cc1OC)/C(=C/C#N)NC(C)(C)C2,–,–,10,–,–,16360,–,5416
CSc1nnc2c3ccccc3n(Cc3ccccc3)c2n1,–,–,10.1,–,–,15672,–,4672
SMILES,S1P3 agonist,M1 antag,D1 mod,M1 agonist,S1P1 ag pot,D1 mod confirm,D1 ag no DA,Isoprot counter
O=C(c1cc2c(=O)oc3ccccc3c2s1)N1CCN(c2ccccn2)CC1,·,–,–,–,·,·,·,·
c1cnc2c(SCc3ccc(-c4nnco4)cc3)cccc2c1,–,–,5.3,–,–,8332,·,3088
COc1cc2c(cc1OC)CN(C(=O)CSc1n[nH]c(N)n1)CC2,–,–,13,–,·,16292,–,3648
CC(=O)Nc1nc2ccccc2n1CCN(C)C,–,–,–,–,–,·,·,·
CC(SCCc1ccccn1)C(=O)O (centres undefined),–,–,–,–,–,·,·,·
O=C(Cn1nnc(-c2ccc(Cl)cc2)n1)NCC1CCCCC1,–,–,–,–,–,·,·,·
COCCCn1c2nc3ccccc3nc2c2c(=O)n(CC3CCCO3)cnc21 (centres undefined),–,–,6.36,–,–,8104,·,–
O=C(Cn1cnc2c(nnn2Cc2ccc(F)cc2)c1=O)N1CCN(c2ccccc2)CC1,–,–,–,–,–,·,·,·
CCCS(=O)(=O)Nc1cc(C(F)(F)F)ccc1OCCOC,–,–,–,–,–,·,·,·
Cc1cc(Nc2ccc(Br)cc2F)n2nc(C)nc2n1,–,–,·,–,–,·,·,·
CCOc1ccc(C(=O)Nc2nnc(C)s2)cc1OCC,–,–,5.9,–,–,13964,·,3272
COC(=O)C(C)Oc1ccc2c3c(c(=O)oc2c1)CCCCC3 (centres undefined),–,–,–,–,–,·,·,·
CCCc1c(OCCCCc2nn[nH]n2)ccc(C(C)=O)c1O,–,–,–,–,–,·,·,·
CN(c1ccc(C(=O)NCc2ccco2)cc1)S(C)(=O)=O,·,–,·,–,·,·,·,·
COC(=O)c1ccc(NC(=O)C2CCCN(S(=O)(=O)c3cnc[nH]3)C2)cc1 (centres undefined),–,–,–,–,–,·,·,·
CCOC(=O)c1c(NC(=O)CC)sc(C(C)=O)c1C,–,–,16,–,–,12336,–,3600
CC(C)Oc1ccc2c3c(c(=O)oc2c1)CCC3,–,–,5.78,–,–,11556,–,3192
Fc1cc(Br)ccc1Nc1nc2ccccc2n2nnnc12,–,–,3.1,–,–,10956,–,–
Cc1cc(SCC#N)n2nc(C)c(-c3ccccc3)c2n1,–,–,14,–,–,14516,–,5404
CCOC(=O)c1cccc(NC(=O)CSc2nnc(C3CCCCC3)n2CC)c1,–,–,–,–,–,·,·,·
CCn1nnc(-c2ccccc2NC(=O)c2cc(OC)c(OC)c(OC)c2)n1,–,–,5.48,–,–,16052,–,3748
CCN1CCCC1CNC(=O)c1nn(-c2ccc(C)cc2)c(=O)c2c1c1ccccc1n2C (centres undefined),–,–,–,–,–,·,·,·
CCCCOc1ccc(C(=O)N2CCCCCC2)cc1,–,–,–,–,–,·,·,·
CCOc1ccc2nc(NC(=O)C3CCCN(S(=O)(=O)c4c(C)noc4C)C3)sc2c1 (centres undefined),–,–,–,–,–,·,·,·
Cc1cc(-c2nnc(-c3cc4ccccc4oc3=O)o2)c(C)n1-c1ccccc1,·,–,–,–,·,·,·,·
OCC(CO)(CO)n1cnnn1,–,–,3.5,–,–,–,–,–
CCOc1ccc(NC(=O)Cn2nnc(C(=O)NCc3ccccc3OC)c2N)cc1,–,–,4.3,–,–,–,–,–
O=C(Nc1ccc(Cl)cc1C(=O)Nc1ccncc1)c1ccco1,–,–,8.7,–,–,11616,·,2860
CCOC(=O)c1c(NC(=O)OC)sc(C(=O)N(C)C)c1C,·,–,4.1,–,·,13484,–,3492

# Bioassay records from PubChem.
